Converted amounts (≈) assume the structure as drawn.
System: Escherichia coli
Test: Antibacterial activity against extended-spectrum beta-lactamase-producing Escherichia coli isolate 12-4
Format: functional
Method in brief: (§1)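 MIC determined in vitro by a standard technique and defined as the lowest compound concentration giving complete inhibition of bacterial growth. The Gram-positive and Gram-negative panels were tested alongside gemifloxacin, levofloxacin and ciprofloxacin reference drugs.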

SMILES	MIC
CO/N=C1\CN(c2nc3c(cc2F)c(=O)c(C(=O)O)cn3C2CC2)CC1CN (stereo unspecified) [GEMIFLOXACIN]	2 µg/mL (≈ 5.14 µM)

System: Escherichia coli
Test: Antibacterial activity against extended-spectrum beta-lactamase-producing Escherichia coli isolate 12-2
Format: functional
Method in brief: as §1

SMILES	MIC
CO/N=C1\CN(c2nc3c(cc2F)c(=O)c(C(=O)O)cn3C2CC2)CC1CN (stereo unspecified) [GEMIFLOXACIN]	16 µg/mL (≈ 41.1 µM)

System: Escherichia coli
Test: Antibacterial activity against extended-spectrum beta-lactamase-producing Escherichia coli isolate 12-1
Format: functional
Method in brief: as §1

SMILES	MIC
CO/N=C1\CN(c2nc3c(cc2F)c(=O)c(C(=O)O)cn3C2CC2)CC1CN (stereo unspecified) [GEMIFLOXACIN]	8 µg/mL (≈ 20.5 µM)

System: Escherichia coli
Test: Antibacterial activity against Escherichia coli isolate 12-5
Format: functional
Method in brief: as §1

SMILES	MIC
CO/N=C1\CN(c2nc3c(cc2F)c(=O)c(C(=O)O)cn3C2CC2)CC1CN (stereo unspecified) [GEMIFLOXACIN]	16 µg/mL (≈ 41.1 µM)

System: Escherichia coli
Test: Antibacterial activity against Escherichia coli isolate 12-4
Format: functional
Method in brief: as §1

SMILES	MIC
CO/N=C1\CN(c2nc3c(cc2F)c(=O)c(C(=O)O)cn3C2CC2)CC1CN (stereo unspecified) [GEMIFLOXACIN]	16 µg/mL (≈ 41.1 µM)

System: Escherichia coli
Test: Antibacterial activity against Escherichia coli isolate 12-1
Format: functional
Method in brief: as §1

SMILES	MIC
CO/N=C1\CN(c2nc3c(cc2F)c(=O)c(C(=O)O)cn3C2CC2)CC1CN (stereo unspecified) [GEMIFLOXACIN]	0.125 µg/mL (≈ 0.321 µM)

System: Escherichia coli
Test: Antibacterial activity against Escherichia coli ATCC 25922
Format: functional
Method in brief: as §1

SMILES	MIC
CO/N=C1\CN(c2nc3c(cc2F)c(=O)c(C(=O)O)cn3C2CC2)CC1CN (stereo unspecified) [GEMIFLOXACIN]	0.015 µg/mL (≈ 0.0385 µM)

System: Streptococcus pneumoniae
Test: Antibacterial activity against Streptococcus pneumoniae isolate 12-5
Format: functional
Method in brief: as §1

SMILES	MIC
CO/N=C1\CN(c2nc3c(cc2F)c(=O)c(C(=O)O)cn3C2CC2)CC1CN (stereo unspecified) [GEMIFLOXACIN]	0.25 µg/mL (≈ 0.642 µM)

System: Streptococcus pneumoniae
Test: Antibacterial activity against Streptococcus pneumoniae isolate 12-2
Format: functional
Method in brief: as §1

SMILES	MIC
CO/N=C1\CN(c2nc3c(cc2F)c(=O)c(C(=O)O)cn3C2CC2)CC1CN (stereo unspecified) [GEMIFLOXACIN]	0.25 µg/mL (≈ 0.642 µM)

System: Staphylococcus epidermidis
Test: Antibacterial activity against methicillin-resistant Staphylococcus epidermidis isolate 12-35
Format: functional
Method in brief: (§2)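 MIC determined in vitro by standard techniques, defined as the lowest compound concentration giving complete inhibition of bacterial growth. Gemifloxacin, levofloxacin and ciprofloxacin were tested alongside as reference drugs.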

SMILES	MIC
CO/N=C1\CN(c2nc3c(cc2F)c(=O)c(C(=O)O)cn3C2CC2)CC1CN (stereo unspecified) [GEMIFLOXACIN]	0.008 µg/mL (≈ 0.0205 µM)

System: Staphylococcus epidermidis
Test: Antibacterial activity against methicillin-resistant Staphylococcus epidermidis isolate 12-33
Format: functional
Method in brief: as §2

SMILES	MIC
CO/N=C1\CN(c2nc3c(cc2F)c(=O)c(C(=O)O)cn3C2CC2)CC1CN (stereo unspecified) [GEMIFLOXACIN]	4 µg/mL (≈ 10.3 µM)

System: Staphylococcus epidermidis
Test: Antibacterial activity against methicillin-resistant Staphylococcus epidermidis isolate 12-5
Format: functional
Method in brief: as §2

SMILES	MIC
CO/N=C1\CN(c2nc3c(cc2F)c(=O)c(C(=O)O)cn3C2CC2)CC1CN (stereo unspecified) [GEMIFLOXACIN]	0.015 µg/mL (≈ 0.0385 µM)

System: Staphylococcus epidermidis
Test: Antibacterial activity against methicillin-sensitive Staphylococcus epidermidis isolate 12-3
Format: functional
Method in brief: as §1

SMILES	MIC
CO/N=C1\CN(c2nc3c(cc2F)c(=O)c(C(=O)O)cn3C2CC2)CC1CN (stereo unspecified) [GEMIFLOXACIN]	0.06 µg/mL (≈ 0.154 µM)

System: Staphylococcus epidermidis
Test: Antibacterial activity against methicillin-sensitive Staphylococcus epidermidis isolate 12-2
Format: functional
Method in brief: as §1

SMILES	MIC
CO/N=C1\CN(c2nc3c(cc2F)c(=O)c(C(=O)O)cn3C2CC2)CC1CN (stereo unspecified) [GEMIFLOXACIN]	0.25 µg/mL (≈ 0.642 µM)

System: Staphylococcus epidermidis
Test: Antibacterial activity against methicillin-sensitive Staphylococcus epidermidis isolate 12-1
Format: functional
Method in brief: as §1

SMILES	MIC
CO/N=C1\CN(c2nc3c(cc2F)c(=O)c(C(=O)O)cn3C2CC2)CC1CN (stereo unspecified) [GEMIFLOXACIN]	0.06 µg/mL (≈ 0.154 µM)

System: Staphylococcus aureus
Test: Antibacterial activity against methicillin-resistant Staphylococcus aureus isolate 12-15
Format: functional
Method in brief: as §2

SMILES	MIC
CO/N=C1\CN(c2nc3c(cc2F)c(=O)c(C(=O)O)cn3C2CC2)CC1CN (stereo unspecified) [GEMIFLOXACIN]	0.03 µg/mL (≈ 0.077 µM)

System: Staphylococcus aureus
Test: Antibacterial activity against methicillin-resistant Staphylococcus aureus isolate 12-13
Format: functional
Method in brief: as §2

SMILES	MIC
CO/N=C1\CN(c2nc3c(cc2F)c(=O)c(C(=O)O)cn3C2CC2)CC1CN (stereo unspecified) [GEMIFLOXACIN]	0.015 µg/mL (≈ 0.0385 µM)

System: Staphylococcus aureus
Test: Antibacterial activity against methicillin-resistant Staphylococcus aureus isolate 12-3
Format: functional
Method in brief: as §2

SMILES	MIC
CO/N=C1\CN(c2nc3c(cc2F)c(=O)c(C(=O)O)cn3C2CC2)CC1CN (stereo unspecified) [GEMIFLOXACIN]	0.03 µg/mL (≈ 0.077 µM)

System: Staphylococcus aureus
Test: Antibacterial activity against methicillin-sensitive Staphylococcus aureus isolate 12-10
Format: functional
Method in brief: as §1

SMILES	MIC
CO/N=C1\CN(c2nc3c(cc2F)c(=O)c(C(=O)O)cn3C2CC2)CC1CN (stereo unspecified) [GEMIFLOXACIN]	0.03 µg/mL (≈ 0.077 µM)

System: Staphylococcus aureus
Test: Antibacterial activity against methicillin-sensitive Staphylococcus aureus isolate 12-7
Format: functional
Method in brief: as §1

SMILES	MIC
CO/N=C1\CN(c2nc3c(cc2F)c(=O)c(C(=O)O)cn3C2CC2)CC1CN (stereo unspecified) [GEMIFLOXACIN]	4 µg/mL (≈ 10.3 µM)

System: Staphylococcus aureus
Test: Antibacterial activity against methicillin-sensitive Staphylococcus aureus isolate 12-6
Format: functional
Method in brief: as §1

SMILES	MIC
CO/N=C1\CN(c2nc3c(cc2F)c(=O)c(C(=O)O)cn3C2CC2)CC1CN (stereo unspecified) [GEMIFLOXACIN]	0.03 µg/mL (≈ 0.077 µM)

System: Staphylococcus aureus
Test: Antibacterial activity against Staphylococcus aureus […]
Format: functional
Method in brief: as §1

SMILES	MIC
CO/N=C1\CN(c2nc3c(cc2F)c(=O)c(C(=O)O)cn3C2CC2)CC1CN (stereo unspecified) [GEMIFLOXACIN]	< 0.008 µg/mL

System: Pseudomonas aeruginosa
Test: Antibacterial activity against Pseudomonas aeruginosa isolate 12-2
Format: functional
Method in brief: as §1

SMILES	MIC
CO/N=C1\CN(c2nc3c(cc2F)c(=O)c(C(=O)O)cn3C2CC2)CC1CN (stereo unspecified) [GEMIFLOXACIN]	16 µg/mL (≈ 41.1 µM)

System: Pseudomonas aeruginosa
Test: Antibacterial activity against Pseudomonas aeruginosa isolate 12-1
Format: functional
Method in brief: as §1

SMILES	MIC
CO/N=C1\CN(c2nc3c(cc2F)c(=O)c(C(=O)O)cn3C2CC2)CC1CN (stereo unspecified) [GEMIFLOXACIN]	8 µg/mL (≈ 20.5 µM)

System: Pseudomonas aeruginosa
Test: Antibacterial activity against Pseudomonas aeruginosa ATCC 27853
Format: functional
Method in brief: as §1

SMILES	MIC
CO/N=C1\CN(c2nc3c(cc2F)c(=O)c(C(=O)O)cn3C2CC2)CC1CN (stereo unspecified) [GEMIFLOXACIN]	1 µg/mL (≈ 2.57 µM)

System: Klebsiella pneumoniae
Test: Antibacterial activity against extended-spectrum beta-lactamase-producing Klebsiella pneumoniae isolate 12-4
Format: functional
Method in brief: as §1

SMILES	MIC
CO/N=C1\CN(c2nc3c(cc2F)c(=O)c(C(=O)O)cn3C2CC2)CC1CN (stereo unspecified) [GEMIFLOXACIN]	2 µg/mL (≈ 5.14 µM)

System: Klebsiella pneumoniae
Test: Antibacterial activity against extended-spectrum beta-lactamase-producing Klebsiella pneumoniae isolate 12-2
Format: functional
Method in brief: as §1

SMILES	MIC
CO/N=C1\CN(c2nc3c(cc2F)c(=O)c(C(=O)O)cn3C2CC2)CC1CN (stereo unspecified) [GEMIFLOXACIN]	2 µg/mL (≈ 5.14 µM)

System: Klebsiella pneumoniae
Test: Antibacterial activity against extended-spectrum beta-lactamase-producing Klebsiella pneumoniae isolate 12-1
Format: functional
Method in brief: as §1

SMILES	MIC
CO/N=C1\CN(c2nc3c(cc2F)c(=O)c(C(=O)O)cn3C2CC2)CC1CN (stereo unspecified) [GEMIFLOXACIN]	2 µg/mL (≈ 5.14 µM)

System: Klebsiella pneumoniae
Test: Antibacterial activity against Klebsiella pneumoniae isolate 12-4
Format: functional
Method in brief: as §1

SMILES	MIC
CO/N=C1\CN(c2nc3c(cc2F)c(=O)c(C(=O)O)cn3C2CC2)CC1CN (stereo unspecified) [GEMIFLOXACIN]	0.06 µg/mL (≈ 0.154 µM)

System: Klebsiella pneumoniae
Test: Antibacterial activity against Klebsiella pneumoniae isolate 12-2
Format: functional
Method in brief: as §1

SMILES	MIC
CO/N=C1\CN(c2nc3c(cc2F)c(=O)c(C(=O)O)cn3C2CC2)CC1CN (stereo unspecified) [GEMIFLOXACIN]	0.06 µg/mL (≈ 0.154 µM)

System: Klebsiella pneumoniae
Test: Antibacterial activity against Klebsiella pneumoniae isolate 12-1
Format: functional
Method in brief: as §1

SMILES	MIC
CO/N=C1\CN(c2nc3c(cc2F)c(=O)c(C(=O)O)cn3C2CC2)CC1CN (stereo unspecified) [GEMIFLOXACIN]	0.03 µg/mL (≈ 0.077 µM)
